Shown are actives, neighbours in structure and some others; about 2% of the full set was active somewhere.
M1 ag: agonists of human M1 muscarinic receptor; P11229; CHO-K1 hM1, Fluo-8 calcium fluorescence, agonist mode; 0% DMSO, 100% acetylcholine EC100; activation, % at 3 µM; 360,000 compounds, 0.33% hits;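 active = activation above the run's mean compound activation plus 3 SD, cut at about 16% in these data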;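 also: peak over basal fluorescence ratio within a 140 s kinetic read after compound addition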
Target sequence (P11229 whole entry, looked up): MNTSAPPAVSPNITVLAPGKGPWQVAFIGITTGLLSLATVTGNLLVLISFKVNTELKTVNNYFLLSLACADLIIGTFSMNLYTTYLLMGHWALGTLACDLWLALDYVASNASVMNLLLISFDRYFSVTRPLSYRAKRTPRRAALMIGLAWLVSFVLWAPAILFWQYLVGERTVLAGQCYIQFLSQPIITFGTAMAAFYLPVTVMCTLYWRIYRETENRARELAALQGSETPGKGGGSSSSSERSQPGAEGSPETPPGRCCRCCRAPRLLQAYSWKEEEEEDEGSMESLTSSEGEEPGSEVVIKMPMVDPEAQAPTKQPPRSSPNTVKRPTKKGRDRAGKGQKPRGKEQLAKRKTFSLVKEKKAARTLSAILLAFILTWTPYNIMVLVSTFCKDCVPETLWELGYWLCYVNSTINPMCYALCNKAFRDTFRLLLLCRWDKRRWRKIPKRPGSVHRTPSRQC
CHRM5 agonist: agonists of human muscarinic M5 receptor (CHRM5) | P08912 | CHO-K1 hM5 cells, Fluo-8 calcium fluorescence; 0% DMSO wells, 100% maximal acetylcholine response | activation, % at 3 µM | 360,000 compounds, 0.19% hits | AID 624037;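 active = activation above the run's mean over test compounds plus 3 SD, cut at about 23% in these data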;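 also: signal is peak over basal fluorescence ratio across the kinetic read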
CHRM5 PAM: potentiates acetylcholine response at human M5 receptor. activation, % at 3 µM. P08912. AID 624038. CHO-K1 hM5, Fluo-8 calcium, ACh EC20 PAM; 0% = ACh EC20, 100% = ACh EC100. 360,000 compounds, 0.3% hits;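 active = activation above the run cutoff, the mean activation of all test compounds plus 3 SD, cut at about 18% in these data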
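System – CHO-K1 hM5 cells · Compound – 3 µM, single dose · Incubation – compound preincubation 140 s before EC20 acetylcholine addition · Technique – Fluo-8 calcium fluorescence · Measure – Max/basal fluorescence ratio as % of EC20–EC100 ACh window · Benchmarks – low control EC20 acetylcholine (0%), high control EC100 acetylcholine (100%) · Replication – singlicate, one well per test compound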
M1 antag: blocks human M1 muscarinic receptor; inhibition, % at 3 µM; 360,000 compounds, 1.3% hits; CHO-K1 hM1, Fluo-8 calcium fluorescence, ACh EC80 antagonist; P11229;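 active = percent inhibition above its own plate's cutoff, namely the mean of that plate's compound wells plus 3 SD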;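 also: peak over basal fluorescence ratio during 140 s after agonist addition; 0% = ACh EC80 plus DMSO and 100% = DMSO alone without agonist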
CHRM5 antagonist: blocks acetylcholine activation of human M5 receptor; P08912; CHO-hM5 cells, Fluo-8 calcium fluorescence, ACh EC80; inhibition, % at 3 µM; 360,000 compounds, 0.59% hits; AID 624040;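 active = inhibition above a per-plate cutoff, the mean of that plate's test compounds plus 3 SD, cut at about 27% in these data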;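 also: 0% = acetylcholine EC80 with DMSO and 100% = DMSO without agonist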
CHRM1 PAM: positive allosteric modulators of human M1 muscarinic receptor | activation, % at 3 µM | 360,000 compounds, 0.088% hits | CHO-K1 hM1, Fluo-8 calcium fluorescence, ACh EC20; 0% = ACh EC20, 100% = maximal ACh; in the data active = activation above about 19%, passing the limit was not always enough
* = called active by the depositor; · = not tested or not shown; ! = not active in a repeat.

SMILES	M1 ag	CHRM5 agonist	CHRM5 PAM	M1 antag	CHRM5 antagonist	CHRM1 PAM
Cc1ccc(C)c(NC(=O)CN(C)C(=O)[C@@H](NC(=O)c2ccc(C(C)(C)C)cc2)C(C)C)c1	-9	-2	1	-6	-4	7
CC(C)C[C@@H]1CN=C(N)N1C[C@@H]1CCCN1C[C@H](C)N1C[C@@H](Cc2ccccc2)N(CCCC2CCCC2)C1=N	-10	-12	-13	34*	13	-31
COC(=O)C[C@H]1C[C@@H]2c3cc(NC(=O)NC4CCCC4)ccc3O[C@@H]2[C@@H](CO)O1	-4	0	7	-17	-4	5
CCOc1cccc(CN2CCC(Oc3ccc(C(=O)NCc4ccccn4)cc3)CC2)c1	-5	-9	-5	77*	4	-23
CCOC(=O)c1cc2sccc2n1CC(=O)OC(C)C	-4	-4	-5	-50	-1	19*
O=C(/C=C/c1cn(-c2ccccc2)nc1-c1ccccc1)Nc1ccc(C(=O)O)cc1	-5	-4	-22	98*	10	-21
COC(=O)c1ccc(CN2CCN(CC(C)C)C(CCO)C2)cc1 (stereo not given)	-8	-9	-1	35*	8	-17
CN(C)C(CNC(=O)CCC(=O)c1ccc(Br)cc1)c1ccccc1 (stereo not given)	-8	-8	-5	35*	3	-28
CCN(CC)CCSc1nc2ccccc2n1Cc1ccccc1	-9	-7	-17	90*	40*	-30
COC(=O)c1ccncc1N	-1	0	7	4	5	0
CCOC(=O)Cn1nc(C)n(-c2ccc(Cl)cc2)c1=O	-2	0	3	-13	9	11
CN1CSC2=C(C#N)C(c3cccc(OCc4ccccc4)c3)CC(=O)N2C1 (stereo not given)	0	40*	-18	-2	-6	0
Cn1c(-c2ccc(F)cc2)cnc1NCc1cccc(F)c1	-4	-5	-5	5	-7	-5
CCC(C(=O)NCCC(C)C)n1ccc2cc(S(=O)(=O)N3CCCCC3)ccc21 (stereo not given)	1	0	-12	45*	34*	-20
CCOC(=O)Cc1csc(NC(=O)Nc2ccc(OC(F)(F)F)cc2)n1	5	11	-21	41*	22	-17
CCOC(=O)C1CCN(C(=O)c2cccnc2)CC1	-3	-3	-1	12	-8	27*
Cn1cnc([N+](=O)[O-])c1S(=O)(=O)Oc1ccc(Cl)cc1	-1	-3	-14	17	26	-5
CSCCC(NC(=O)c1ccco1)C(=O)OCc1cc([N+](=O)[O-])cc2c1OCOC2 (stereo not given)	-5	0	-1	26	7	-12
COc1ccc(F)c(CN(C)CC2CCCN(CCc3ccc(F)cc3)C2)c1 (stereo not given)	-8	-21	-10	33*	8	-25
COCCNC(=O)C1(C)CCCN(Cc2ccc(OCc3ccccc3)cc2)C1 (stereo not given)	-7	-2	5	-2	-1	-1
CN(C)C(=O)CCc1ccc2c3c([nH]c2c1)[C@]1(CCC2CCCC2)[C@@H](C(=O)N2CCOCC2)C[C@H](CC(=O)NCCC2=CCCCC2)C(=O)N1CC3	-9	-2	5	-14	-12	4
C[C@H]1CN([C@@H](C)CO)C(=O)CCCn2nncc2CO[C@@H]1CN(C)C(=O)Nc1cccc2ccccc12	-7	-1	2	-6	-13	6
CCCNC(=O)C1(C)CCCN(C(=O)c2ccccc2OC(F)(F)F)C1 (stereo not given)	0	1	-3	-19	1	7
C=CCc1ccc(OCCCCCN2CCOCC2)c(OC)c1	-5	-11	-15	46*	9	-21
CCOC(=O)c1c(NC(=O)c2cc3n(n2)C(C(F)(F)F)CC(c2ccccc2)N3)sc(C)c1C (stereo not given)	-2	-1	1	10	0	-3
SMILES	M1 ag	CHRM5 agonist	CHRM5 PAM	M1 antag	CHRM5 antagonist	CHRM1 PAM
O=S(=O)(c1ccccc1)N1CCC(n2nnc3cc(F)ccc32)CC1	-5	-1	-4	4	10	0
CC1=C(C(=O)N2CCOCC2)CC(CC(=O)NCc2cccs2)C(=O)N1CCC1=CCCCC1 (stereo not given)	-5	0	0	-14	-6	5
O=C(Nc1ccccc1)Nc1ccc2ccccc2c1	2	3	-33	21	33*	-13
COc1ccc2c(c1)C(=O)C1(CC2)OC1c1cccnc1 (stereo not given)	-8	-1	-1	-3	3	3
O=C(c1cc2cc(F)ccc2[nH]1)N(Cc1cccnc1)CC1CCCN(C2CCCCC2)C1 (stereo not given)	-6	-8	-2	35*	1	-21
Cc1ccc2c(c1C)NC(C(=O)O)C1CC=CC21 (stereo not given)	-1	4	12	-10	-17	10
CC(C)(O)C#Cc1ccc(CN2CCN(C3CCCCC3)C(CCO)C2)cc1 (stereo not given)	-11	-8	-2	25*	2	-27
C[N+]12CCC(CC1)C(OC(=O)C(O)(c1ccccc1)c1ccccc1)C2 (stereo not given)	-7	-2	-18	98*	99*	-26
CCN(c1ccc(Cl)cc1)S(=O)(=O)c1nnc(NC(=O)C(C)C)s1	-1	-5	-1	-14	5	15
COc1ccc([C@H]2C[C@@H](n3cc(C4CC4)nn3)[C@H](O)CN2CC2CCCCC2)cc1	-2	-1	-3	-4	0	-1
c1ccc(-c2csc3ncnc(NCc4ccccn4)c23)cc1	1	-9	-18	43*	18	-19
Cc1cc(OCCCN2CCC(C(O)(c3ccccc3)c3ccccc3)CC2)ccc1Br	·	-2	-17	·	10	·
O=C(NN1C(=O)/C(=C/c2ccc(O)c(O)c2)SC1=S)c1ccccc1	9	40*	-5	11	14	-1
COc1ccc(-n2c(SCC(=O)NCC3CCCO3)nc3ccccc3c2=O)cc1Cl (stereo not given)	-4	1	-5	-2	7	-2
COc1ccc(C(C)(O)c2nc(-c3ccoc3)cs2)cc1 (stereo not given)	-3	2	-1	-11	0	10
O=C(Nc1nc2ccsc2c(=O)s1)c1ccc(F)cc1Cl	0	3	21*	-11	-7	11
Cc1ccc(NC(=O)COC(=O)CC2CCCC2)cc1Cl	-4	-3	23*	-9	-1	5
CN1CCc2c(c3ccccc3n2Cc2ccccc2)C1	-7	-2	-19	66*!	42*	-26
CC(=O)NNC(=S)NC(=O)C(c1ccccc1)c1ccccc1	1	6	9	0	-4	-5
O=C(O)C1Nc2c(C(F)(F)F)ccc(Cl)c2C2C=CCC12 (stereo not given)	2	-2	19*	-13	-9	17

High-throughput results deposited in PubChem BioAssay by The Scripps Research Institute Molecular Screening Center.
